Assay results from ChEMBL document CHEMBL1932925, “Synthesis, biological evaluation, and molecular docking studies of cinnamic acyl 1,3,4-thiadiazole amide derivatives as novel antitubulin agents” (Bioorg Med Chem, 2012).
Values after ≈ are worked out from the molar mass of the structure shown.

Key:
[1] = Inhibition of bovine brain tubulin polymerization preincubated for 10 mins measured after 20 mins; design: species or system Bos taurus
Procedure, shortened: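 Tubulin purified from bovine brain, used at 10 µM in glutamate buffer and preincubated with varying compound concentrations at 30 °C, then cooled to 0 °C. GTP added and mixtures warmed to 30 °C in a recording spectrophotometer, with assembly followed turbidimetrically.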

[2] = test system: A549; experiment: Antiproliferative activity against human A549 cells after 48 hrs by MTT assay; format: functional, cell-based; details: A549, 48 h
Procedure, shortened: (§1)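 Cells diluted to 2×10^4 cells mL⁻¹ in complete medium, plated and held 24 h at 37 °C, 5% CO₂ before dosing at pre-set concentrations. After 48 h exposure, MTT (2.5 mg mL⁻¹ in PBS) added for 4 h, then SDS–isobutyl alcohol–HCl extraction solution overnight at 37 °C. Absorbance read at 570 nm. Three replicate wells per concentration, each assay run at least three times.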

[3] = test system: MCF7; experiment: Antiproliferative activity against human MCF7 cells after 48 hrs by MTT assay; format: functional, cell-based; details: MCF7, 48 h; procedure, shortened: as §1
[4] = test system: MCF7; experiment: Induction of cell cycle arrest in human MCF7 cells assessed as accumulation at S phase at 5 ug/ml after 24 hrs by flow cytometric analysis (reference value: 12%); format: functional
[5] = test system: MCF7; experiment: Induction of cell cycle arrest in human MCF7 cells assessed as accumulation at G0/G1 phase at 5 ug/ml after 24 hrs by flow cytometric analysis (reference value: 66%); format: functional
[6] = test system: MCF7; experiment: Induction of cell cycle arrest in human MCF7 cells assessed as accumulation at G2/M phase at 5 ug/ml after 24 hrs by flow cytometric analysis (reference value: 18%); format: functional

Compound | IC50 [1] [µg/mL] | IC50 [2] [µg/mL] | IC50 [3] [µg/mL] | Activity [4] [%] | Activity [5] [%] | Activity [6] [%]
O=C(/C=C/c1ccccc1)Nc1nnc(-c2ccccc2)s1 | 5.68 (≈ 18.5 µM) | 1.75 (≈ 5.69 µM) | 1.47 (≈ 4.78 µM) | – | – | –
O=C(/C=C/c1ccc(F)cc1)Nc1nnc(-c2ccccc2)s1 | 5.87 (≈ 18 µM) | 1.82 (≈ 5.59 µM) | 1.45 (≈ 4.46 µM) | – | – | –
O=C(/C=C/c1ccc(C(F)(F)F)cc1)Nc1nnc(-c2ccccc2)s1 | 5.52 (≈ 14.7 µM) | 1.78 (≈ 4.74 µM) | 1.52 (≈ 4.05 µM) | – | – | –
Cc1ccc(/C=C/C(=O)Nc2nnc(-c3ccccc3)s2)cc1 | 4.49 (≈ 14 µM) | 1.58 (≈ 4.92 µM) | 1.23 (≈ 3.83 µM) | – | – | –
COc1ccc(/C=C/C(=O)Nc2nnc(-c3ccccc3)s2)cc1 | 3.02 (≈ 8.95 µM) | 0.76 (≈ 2.25 µM) | 0.83 (≈ 2.46 µM) | – | – | –
O=C(/C=C/c1ccccc1)Nc1nnc(-c2ccc(Cl)cc2)s1 | 6.56 (≈ 19.2 µM) | 2.02 (≈ 5.91 µM) | 1.42 (≈ 4.15 µM) | – | – | –
O=C(/C=C/c1ccc(F)cc1)Nc1nnc(-c2ccc(Cl)cc2)s1 | 7.08 (≈ 19.7 µM) | 2.06 (≈ 5.73 µM) | 1.58 (≈ 4.39 µM) | – | – | –
O=C(/C=C/c1ccc(C(F)(F)F)cc1)Nc1nnc(-c2ccc(Cl)cc2)s1 | 7.83 (≈ 19.1 µM) | 3.09 (≈ 7.54 µM) | 1.65 (≈ 4.03 µM) | – | – | –
Cc1ccc(/C=C/C(=O)Nc2nnc(-c3ccc(Cl)cc3)s2)cc1 | 4.79 (≈ 13.5 µM) | 1.25 (≈ 3.51 µM) | 1.44 (≈ 4.05 µM) | – | – | –
COc1ccc(/C=C/C(=O)Nc2nnc(-c3ccc(Cl)cc3)s2)cc1 | 5.68 (≈ 15.3 µM) | 1.38 (≈ 3.71 µM) | 0.91 (≈ 2.45 µM) | – | – | –
O=C(/C=C/c1ccccc1)Nc1nnc(-c2ccc(Br)cc2)s1 | 7.05 (≈ 18.3 µM) | 2.18 (≈ 5.64 µM) | 1.5 (≈ 3.88 µM) | – | – | –
O=C(/C=C/c1ccc(F)cc1)Nc1nnc(-c2ccc(Br)cc2)s1 | 8.66 (≈ 21.4 µM) | 2.83 (≈ 7 µM) | 1.49 (≈ 3.69 µM) | – | – | –
O=C(/C=C/c1ccc(C(F)(F)F)cc1)Nc1nnc(-c2ccc(Br)cc2)s1 | 10.6 (≈ 23.3 µM) | 4.68 (≈ 10.3 µM) | 1.58 (≈ 3.48 µM) | – | – | –
Cc1ccc(/C=C/C(=O)Nc2nnc(-c3ccc(Br)cc3)s2)cc1 | 5.02 (≈ 12.5 µM) | 1.51 (≈ 3.77 µM) | 1.32 (≈ 3.3 µM) | – | – | –
COc1ccc(/C=C/C(=O)Nc2nnc(-c3ccc(Br)cc3)s2)cc1 | 4.11 (≈ 9.87 µM) | 1.04 (≈ 2.5 µM) | 1.13 (≈ 2.71 µM) | – | – | –
Cc1ccc(-c2nnc(NC(=O)/C=C/c3ccccc3)s2)cc1 | 4.83 (≈ 15 µM) | 1.38 (≈ 4.29 µM) | 1.19 (≈ 3.7 µM) | – | – | –
Cc1ccc(-c2nnc(NC(=O)/C=C/c3ccc(F)cc3)s2)cc1 | 5.08 (≈ 15 µM) | 1.23 (≈ 3.62 µM) | 1.27 (≈ 3.74 µM) | – | – | –
Cc1ccc(-c2nnc(NC(=O)/C=C/c3ccc(C(F)(F)F)cc3)s2)cc1 | 5.16 (≈ 13.3 µM) | 1.61 (≈ 4.13 µM) | 1.1 (≈ 2.82 µM) | – | – | –
Cc1ccc(/C=C/C(=O)Nc2nnc(-c3ccc(C)cc3)s2)cc1 | 4.15 (≈ 12.4 µM) | 1.08 (≈ 3.22 µM) | 0.61 (≈ 1.82 µM) | – | – | –
COc1ccc(/C=C/C(=O)Nc2nnc(-c3ccc(C)cc3)s2)cc1 | 2.64 (≈ 7.51 µM) | 0.66 (≈ 1.88 µM) | 0.35 (≈ 0.996 µM) | – | – | –
COc1ccc(-c2nnc(NC(=O)/C=C/c3ccccc3)s2)cc1 | 3.08 (≈ 9.13 µM) | 0.68 (≈ 2.02 µM) | 0.78 (≈ 2.31 µM) | – | – | –
COc1ccc(-c2nnc(NC(=O)/C=C/c3ccc(F)cc3)s2)cc1 | 3.05 (≈ 8.58 µM) | 0.75 (≈ 2.11 µM) | 0.85 (≈ 2.39 µM) | – | – | –
COc1ccc(-c2nnc(NC(=O)/C=C/c3ccc(C(F)(F)F)cc3)s2)cc1 | 3.17 (≈ 7.82 µM) | 0.69 (≈ 1.7 µM) | 0.79 (≈ 1.95 µM) | – | – | –
COc1ccc(-c2nnc(NC(=O)/C=C/c3ccc(C)cc3)s2)cc1 | 2.56 (≈ 7.28 µM) | 0.58 (≈ 1.65 µM) | 0.31 (≈ 0.882 µM) | – | – | –
COc1ccc(/C=C/C(=O)Nc2nnc(-c3ccc(OC)cc3)s2)cc1 | 1.16 (≈ 3.16 µM) | 0.52 (≈ 1.42 µM) | 0.28 (≈ 0.762 µM) | 2 | 2 | 68
COc1cc2c(c(OC)c1OC)-c1ccc(OC)c(=O)cc1[C@@H](NC(C)=O)CC2 [COLCHICINE] | – | 0.75 (≈ 1.88 µM) | 0.53 (≈ 1.33 µM) | 3 | 2 | 79
COc1ccc(/C=C\c2cc(OC)c(OC)c(OC)c2)cc1O [COMBRETASTATIN A4] | 0.81 (≈ 2.56 µM) | 0.55 (≈ 1.74 µM) | 0.41 (≈ 1.3 µM) | – | – | –
